ChEMBL document CHEMBL1145801, “Inhibition of Cdc25 phosphatases by indolyldihydroxyquinones” (J Med Chem, 2003)

Columns and labels:
[1] = Inhibitory constant of compound against Cdc25 phosphatase was determined
[2] = target: M-phase inducer phosphatase 2 (Homo sapiens, UniProt P30305, E488Q); assay: Inhibitory concentration of compound against mutant E474Q of Cell division cycle 25B was determined
How it was run: (§1)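 Cdc25B catalytic-domain point mutants, a truncated form and wild type were assayed with 3-O-methylfluorescein phosphate as substrate, monitored at 477 nm under initial velocity conditions. Values are the mean of two separate determinations.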

[3] = target: M-phase inducer phosphatase 2 (Homo sapiens, UniProt P30305, E492Q); assay: Inhibitory concentration of compound against mutant E478Q of Cell division cycle 25B was determined; how it was run: as §1
M-phase inducer phosphatase 2 (Homo sapiens, UniProt P30305, E492Q), sequence (P30305 whole entry E492Q): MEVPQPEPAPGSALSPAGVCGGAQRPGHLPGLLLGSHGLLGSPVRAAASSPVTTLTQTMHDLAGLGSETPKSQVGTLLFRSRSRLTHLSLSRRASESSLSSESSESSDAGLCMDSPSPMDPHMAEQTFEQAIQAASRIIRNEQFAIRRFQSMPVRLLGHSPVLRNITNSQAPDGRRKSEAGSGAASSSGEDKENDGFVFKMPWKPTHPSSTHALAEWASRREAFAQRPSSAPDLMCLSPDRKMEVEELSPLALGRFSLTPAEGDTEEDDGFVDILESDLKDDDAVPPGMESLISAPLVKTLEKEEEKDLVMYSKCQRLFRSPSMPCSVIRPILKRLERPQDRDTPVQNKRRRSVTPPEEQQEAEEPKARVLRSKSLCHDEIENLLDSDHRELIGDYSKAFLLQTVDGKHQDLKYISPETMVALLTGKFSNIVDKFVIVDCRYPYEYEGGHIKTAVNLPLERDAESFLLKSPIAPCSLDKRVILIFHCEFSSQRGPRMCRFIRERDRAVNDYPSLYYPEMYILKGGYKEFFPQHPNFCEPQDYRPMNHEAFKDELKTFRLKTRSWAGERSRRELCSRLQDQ

[4] = target: T1, M-phase inducer phosphatase 2 (Homo sapiens, UniProt P30305); assay: Eight point inhibitory concentration against Cell division cycle 25B was determined
T1 sequence (P30305 whole entry): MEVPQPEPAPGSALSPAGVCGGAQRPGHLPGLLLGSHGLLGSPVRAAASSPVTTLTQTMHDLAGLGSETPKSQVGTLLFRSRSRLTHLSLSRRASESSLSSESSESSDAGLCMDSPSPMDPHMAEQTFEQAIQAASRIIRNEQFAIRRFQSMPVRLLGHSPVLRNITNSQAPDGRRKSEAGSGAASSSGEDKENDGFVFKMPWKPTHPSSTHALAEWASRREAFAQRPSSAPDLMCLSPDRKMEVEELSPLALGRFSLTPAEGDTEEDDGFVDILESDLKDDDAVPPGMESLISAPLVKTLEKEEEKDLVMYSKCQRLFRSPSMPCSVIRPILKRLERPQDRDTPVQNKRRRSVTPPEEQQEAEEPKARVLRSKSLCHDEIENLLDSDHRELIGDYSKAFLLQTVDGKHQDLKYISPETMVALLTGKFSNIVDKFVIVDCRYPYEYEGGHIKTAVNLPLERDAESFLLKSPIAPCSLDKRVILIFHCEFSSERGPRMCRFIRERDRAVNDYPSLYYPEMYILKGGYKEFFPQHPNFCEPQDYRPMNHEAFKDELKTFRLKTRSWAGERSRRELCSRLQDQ
How it was run: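 Cdc25B activity read by UV-vis at 477 nm as product formed from 3-O-methylfluorescein phosphate (mFP) at 50 μM (~5 × Km), time-dependent, initial-velocity conditions (2–5% turnover); eight inhibitor concentrations, IC50 fitted to eq 1. Each reaction compared with a simultaneous no-inhibitor control; selected compounds run in duplicate.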

[5] = target: T1, M-phase inducer phosphatase 2; assay: Inhibitory concentration of compound against Cell division cycle 25B was determined using CDK2-p-TpY/Cyclin A as a substrate
How it was run: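 Cdc25B dephosphorylation of 300 nM Cdk2-pTpY/CycA protein substrate was run in time-dependent assays at eight inhibitor concentrations to give IC50. Reactions were quenched with TCA, and bovine serum albumin carrier (1 mg/mL) was added only after the quench so that it was absent during inhibitor exposure.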

[6] = target: T2, M-phase inducer phosphatase 2 (Homo sapiens) (UniProt P30305); assay: Percent inhibition of cell division cycle 25B at 50 uM
T2 sequence (whole entry): T1 sequence (P30305 whole entry)
How it was run: (§2)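 Single-point screen at 50 μM inhibitor against Cdc25A, Cdc25B or Cdc25C with 50 μM 3-O-methylfluorescein phosphate, product followed at 477 nm in time-dependent assays. Activity was compared with a simultaneous no-inhibitor control, and selected compounds were run in duplicate (average error ±7%).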

[7] = target: T3, M-phase inducer phosphatase 3 (Homo sapiens, UniProt P30307); assay: Eight point inhibitory concentration against Cell division cycle 25 degree C was determined
T3 sequence (P30307 whole entry): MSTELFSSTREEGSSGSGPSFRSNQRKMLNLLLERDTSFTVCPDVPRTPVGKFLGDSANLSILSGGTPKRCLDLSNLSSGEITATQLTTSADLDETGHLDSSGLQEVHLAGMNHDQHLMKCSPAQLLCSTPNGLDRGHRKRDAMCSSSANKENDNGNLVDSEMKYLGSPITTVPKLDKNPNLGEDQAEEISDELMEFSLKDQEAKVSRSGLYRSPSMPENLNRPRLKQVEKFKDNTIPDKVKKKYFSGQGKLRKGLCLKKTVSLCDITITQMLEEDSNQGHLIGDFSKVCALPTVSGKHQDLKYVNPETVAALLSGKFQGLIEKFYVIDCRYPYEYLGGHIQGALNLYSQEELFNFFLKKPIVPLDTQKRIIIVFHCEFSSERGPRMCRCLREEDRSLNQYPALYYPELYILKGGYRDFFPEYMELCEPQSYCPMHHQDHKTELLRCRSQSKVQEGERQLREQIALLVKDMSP
How it was run: (§3)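 Phosphatase activity measured with 3-O-methylfluorescein phosphate at 50 μM (~5 × Km), product formation followed at 477 nm by UV-vis under initial velocity conditions (2–5% turnover) in time-dependent assays. Eight inhibitor concentrations were used, and IC50 was obtained by fitting to a dose–response equation.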

[8] = target: T4, M-phase inducer phosphatase 3 (Homo sapiens) (UniProt P30307); assay: Percent inhibition of cell division cycle 25 degree C at 50 uM; how it was run: as §2
T4 sequence (whole entry): T3 sequence (P30307 whole entry)

[9] = target: T5, M-phase inducer phosphatase 1 (Homo sapiens, UniProt P30304); assay: Eight point inhibitory concentration against Cell division cycle 25A was determined; how it was run: as §3
T5 sequence (P30304 whole entry): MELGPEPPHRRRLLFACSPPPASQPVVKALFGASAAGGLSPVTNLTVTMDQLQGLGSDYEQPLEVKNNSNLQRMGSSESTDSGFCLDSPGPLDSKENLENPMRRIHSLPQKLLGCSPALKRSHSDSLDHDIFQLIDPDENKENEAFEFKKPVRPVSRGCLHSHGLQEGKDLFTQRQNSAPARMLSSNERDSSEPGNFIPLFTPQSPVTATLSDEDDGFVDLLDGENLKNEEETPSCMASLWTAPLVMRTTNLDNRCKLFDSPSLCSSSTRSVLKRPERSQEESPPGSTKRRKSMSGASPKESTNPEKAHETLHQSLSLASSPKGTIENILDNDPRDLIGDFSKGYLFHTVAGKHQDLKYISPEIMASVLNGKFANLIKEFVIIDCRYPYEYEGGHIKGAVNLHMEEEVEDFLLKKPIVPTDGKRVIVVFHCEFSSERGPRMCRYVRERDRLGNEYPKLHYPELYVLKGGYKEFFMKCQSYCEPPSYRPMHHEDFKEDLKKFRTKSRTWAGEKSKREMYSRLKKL

[10] = target: T6, M-phase inducer phosphatase 1 (Homo sapiens) (UniProt P30304); assay: Percent inhibition of cell division cycle 25A at 50 uM; how it was run: as §2
T6 sequence (whole entry): T5 sequence (P30304 whole entry)

[11] = target: M-phase inducer phosphatase 2 (Homo sapiens, UniProt P30305, F489A); assay: Inhibitory concentration of compound against mutant F475A of Cell division cycle 25B was determined; how it was run: as §1
M-phase inducer phosphatase 2 (Homo sapiens, UniProt P30305, F489A), sequence (P30305 whole entry F489A): as the sequence (P30305 whole entry E492Q) above, with F489A, Q492E counted along it

[12] = target: M-phase inducer phosphatase 2 (Homo sapiens, UniProt P30305, M545A); assay: Inhibitory concentration of compound against mutant M531A of Cell division cycle 25B was determined; how it was run: as §1
M-phase inducer phosphatase 2 (Homo sapiens, UniProt P30305, M545A), sequence (P30305 whole entry M545A): as the sequence (P30305 whole entry E492Q) above, with Q492E, M545A counted along it

[13] = target: M-phase inducer phosphatase 2 (Homo sapiens, UniProt P30305, R496L); assay: Inhibitory concentration of compound against mutant R482L of Cell division cycle 25B was determined; how it was run: as §1
M-phase inducer phosphatase 2 (Homo sapiens, UniProt P30305, R496L), sequence (P30305 whole entry R496L): as the sequence (P30305 whole entry E492Q) above, with Q492E, R496L counted along it

[14] = target: M-phase inducer phosphatase 2 (Homo sapiens, UniProt P30305, R506L); assay: Inhibitory concentration of compound against mutant R492L of Cell division cycle 25B was determined; how it was run: as §1
M-phase inducer phosphatase 2 (Homo sapiens, UniProt P30305, R506L), sequence (P30305 whole entry R506L): as the sequence (P30305 whole entry E492Q) above, with Q492E, R506L counted along it

[15] = target: M-phase inducer phosphatase 2 (Homo sapiens, UniProt P30305, R558L); assay: Inhibitory concentration of compound against mutant R544L of Cell division cycle 25B was determined; how it was run: as §1
M-phase inducer phosphatase 2 (Homo sapiens, UniProt P30305, R558L), sequence (P30305 whole entry R558L, the tested form may be a part): as the sequence (P30305 whole entry E492Q) above, with Q492E, R558L counted along it

[16] = target: T7, M-phase inducer phosphatase 2 (Homo sapiens, UniProt P30305); assay: Inhibitory concentration of compound against truncated mutant of Cell division cycle 25B was determined; how it was run: as §1
[17] = target: T7, M-phase inducer phosphatase 2; assay: Inhibitory concentration of compound against mutant WT of Cell division cycle 25B was determined; how it was run: as §1
[18] = target: T1, M-phase inducer phosphatase 2; assay: Inhibitory constant of compound against Cell division cycle 25B was determined using mFP as a substrate
[19] = target: M-phase inducer phosphatase 2 (Homo sapiens, UniProt P30305, Y542F); assay: Inhibitory concentration of compound against mutant Y528F of Cell division cycle 25B was determined; how it was run: as §1
M-phase inducer phosphatase 2 (Homo sapiens, UniProt P30305, Y542F), sequence (P30305 whole entry Y542F): as the sequence (P30305 whole entry E492Q) above, with Q492E, Y542F counted along it

M-phase inducer phosphatase 2 (Homo sapiens, UniProt P30305, E488Q), sequence (P30305 whole entry E488Q, the tested form may be a part): as the sequence (P30305 whole entry E492Q) above, with E488Q, Q492E counted along it

Work on `CC(C)=CCC/C(C)=C/CC/C(C)=C/Cc1c(Cl)cc(Cl)c2c(C3=C(O)C(O)=CC(=O)C3=O)c[nH]c12` yielded a Ki [1] of 0.47 µM.
`CC(C)=CCc1cccc2c(C3=C(O)C(O)=CC(=O)C3=O)c[nH]c12` showed an IC50 [2] of over 50 µM, an IC50 [3] of 6.5 µM and an IC50 [4] of 5.6 µM. The IC50 [5] was 28.2 µM, the inhibition [6] was 99% and the IC50 [7] was 15 µM. It also gave an inhibition [8] of 84%, an IC50 [9] of 4.1 µM and an inhibition [10] of 100%. For the same compound, the IC50 [11] was over 50 µM, the IC50 [12] was 6.5 µM and the IC50 [13] was 40 µM. The IC50 [14] was 11 µM, the IC50 [15] was 12 µM and the IC50 [16] was 33 µM. For the same compound, the IC50 [17] was 6.4 µM, the Ki [18] was 0.64 µM and the IC50 [19] was 15 µM.
